EBNA-1 inh: EBNA-1 DNA-binding inhibitors, primary screen, biochemical, fluorescence polarization. AID 1950, 2009. hit rate 0.34% among 300,000. inhibition, % at 14.8 µM; in the data active means inhibition above about 28%
NS3 helicase inh: inhibitors of HCV NS3 helicase, primary screen, biochemical, Cy5 molecular beacon fluorescence; Hepatitis C virus NS3 helicase; NS3 helicase DNA unwinding; inhibition, % at 10.9 µM; hit rate 0.56% among 290,000;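 active means inhibition above the mean of all tested compounds plus 3 SD, set per campaign, cut at about 35% in these data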
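Compound dosing – single dose, 10.9 µM nominal final, DMSO 0.8% final · System – NS3 helicase fragment of HCV · Buffer or medium – MOPS pH 6.5, MgCl2, DTT, Tween20, BSA · Signal – Cy5 beacon fluorescence read at start and 1 h · Also added – annealed dual-labelled DNA beacon duplex, ATP-started · Schedule – 1 h at 25 °C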
ZTA DNA inh: counter-screen for EBNA-1 inhibitors: inhibitors of Epstein-Barr virus ZTA | ZTA-DNA binding, fluorescence polarization | P03206 | hit rate 0.15% among 320,000 | inhibition, % at 11 µM; in the data active means inhibition above about 33%
Target sequence (P03206 whole entry, looked up): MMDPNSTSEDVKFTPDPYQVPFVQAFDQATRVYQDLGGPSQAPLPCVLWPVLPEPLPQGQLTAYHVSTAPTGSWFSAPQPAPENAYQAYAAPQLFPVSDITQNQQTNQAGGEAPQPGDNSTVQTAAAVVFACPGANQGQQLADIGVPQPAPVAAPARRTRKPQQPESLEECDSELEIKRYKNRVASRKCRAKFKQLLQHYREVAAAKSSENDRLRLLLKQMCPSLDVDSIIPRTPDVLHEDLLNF
HCV core dimer: inhibitors of HCV core protein dimerization, primary screen, biochemical, TR-FRET, high-throughput; AID 1899, 2009; hit rate 0.33% among 300,000; inhibition, % at 5 µM; TR-FRET GST/Flag-core106 dimerization, 1536-well;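 active means inhibition above the mean of all tested compounds plus 3 SD, set per screening campaign, cut at about 45% in these data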
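Material: GST/Flag-tagged HCV core106 proteins. Incubation: 4 h, 22.5 °C incubation. Read-out basis: inhibition (%) from 671 over 617 nm ratio. Measured by: TR-FRET, excitation 340 nm, emission 617 and 671 nm.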
UBC9 SUMO inh: inhibitors of in vitro SUMOylation cascade, primary screen, biochemical, HTRF, uHTS; inhibition, % at 35 µM; AID 2006, 2009; HTRF SUMOylation assay, SAE1/SAE2 + UBC9; hit rate 0.36% among 290,000; SUMO-conjugating enzyme UBC9 (Homo sapiens), P63279; in the data active means inhibition above about 50%, passing the limit was not always enough; inconclusive means no clear call, values can overlap the other calls
Target sequence (P63279 whole entry, looked up): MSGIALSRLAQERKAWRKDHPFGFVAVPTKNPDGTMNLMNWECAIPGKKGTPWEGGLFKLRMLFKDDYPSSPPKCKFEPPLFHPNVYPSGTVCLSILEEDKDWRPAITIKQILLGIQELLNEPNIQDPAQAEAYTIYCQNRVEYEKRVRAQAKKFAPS
Large screens that a line does not name were inactive. A selection: hits, their analogues and other compounds. The true share with any hit is near 1.4%.

Cc1cc(C)n2nc(SCc3cc(=O)oc4cc(O)ccc34)nc2n1	HCV core dimer 73.9
Cc1cccc(N2CC(C(=O)NCc3ccco3)CC2=O)c1C (stereo not drawn)	none (no result: EBNA-1 inh, NS3 helicase inh, HCV core dimer, UBC9 SUMO inh)
COC(=O)C1=C(C)N(C)C(=O)NC1c1cc2c(cc1[N+](=O)[O-])OCO2 (stereo not drawn)	UBC9 SUMO inh 65.6
Cc1cc(-c2nnco2)c(C)n1-c1ccc(F)cc1	none
S=C1NC2=C(CCCC2=C2SCCCS2)C(c2ccccc2)N1 (stereo not drawn)	HCV core dimer 48
COc1ccc(-c2csc3nc(-c4ccc(C)cc4)oc(=O)c23)cc1OC	HCV core dimer 50.1
Cc1ccc(OCC(=O)N/N=C/c2ccc([N+](=O)[O-])o2)cc1	none
C/C(=N\NC(=O)c1cc2ccccc2cc1O)c1cc2ccccc2o1	UBC9 SUMO inh 56
Nc1ccc(N2CCCCC2)c2nonc12	ZTA DNA inh 57
Cc1ccc(/C=C2\CCC3=C2OC(N)=C(C#N)C3c2ccc(C)cc2)cc1 (stereo not drawn)	HCV core dimer 76
COc1cc2c(cc1OC)C(C)=NC1(CCCCC1)C2	UBC9 SUMO inh 59
CCOc1ccccc1N1CCN(C(=O)c2ccc(OCC(=O)N3CCOCC3)c(OC)c2)CC1	none
Cc1ccc(NC(=O)Cn2c(=O)oc3cc(S(=O)(=O)N4CCC(C)CC4)ccc32)cc1C	UBC9 SUMO inh 50.2
O=[N+]([O-])c1c(Nc2ccccn2)cc(Cl)c2nonc12	UBC9 SUMO inh 93.4
Cc1ccc(C)n1-c1ccc(-c2nnco2)cc1	HCV core dimer 67
c1ccc(-[n+]2nc(Nc3cccc4ccccc34)sc2-c2c3ccccc3cc3ccccc23)cc1	HCV core dimer 60.3 (no result: NS3 helicase inh, UBC9 SUMO inh)
COc1cc(NCCCC(C)N)c2ncccc2c1 (stereo not drawn)	none (no result: EBNA-1 inh, ZTA DNA inh, HCV core dimer, UBC9 SUMO inh)
COCCn1c(SCC(=O)Nc2cc(C)on2)nc2ccccc2c1=O	none (no result: EBNA-1 inh, NS3 helicase inh, HCV core dimer, UBC9 SUMO inh)
COc1ccc2cc(C3=CCCCC3)ncc2c1	none (no result: EBNA-1 inh, NS3 helicase inh, HCV core dimer, UBC9 SUMO inh)
C#CCOCCOCCOCCNc1nc(N2CCN(C(=O)CCCCCCCCCCNC(=O)[C@H]([C@@H](C)CC)n3cc(CCCCN=C(N)N)nn3)CC2)nc(N2CCN(C(=O)CCCCCCCCCCNC(=O)[C@H]([C@@H](C)CC)n3cc(CCCCN=C(N)N)nn3)CC2)n1	ZTA DNA inh 147.3 (no result: NS3 helicase inh, UBC9 SUMO inh)
Cc1cccc(C)c1NC(=O)CSc1nc(C)c(CC(=O)c2ccc(Br)cc2)c(C)c1C#N	HCV core dimer 70
CC1CCCCC1NC(=O)c1cc2c(=O)n3ccccc3nc2n1C (stereo not drawn)	UBC9 SUMO inh 58
O=C(OC[C@H]1O[C@@H](OC(=O)c2cc(O)c(O)c(OC(=O)c3cc(O)c(O)c(O)c3)c2)[C@H](OC(=O)c2cc(O)c(O)c(OC(=O)c3cc(O)c(O)c(O)c3)c2)[C@@H](OC(=O)c2cc(O)c(O)c(OC(=O)c3cc(O)c(O)c(O)c3)c2)[C@@H]1OC(=O)c1cc(O)c(O)c(OC(=O)c2cc(O)c(O)c(O)c2)c1)c1cc(O)c(O)c(OC(=O)c2cc(O)c(O)c(O)c2)c1	EBNA-1 inh 86.3, ZTA DNA inh 87.5 (no result: NS3 helicase inh, UBC9 SUMO inh)
COc1ccc(-c2cc(C(F)(F)F)c3c(n2)sc2c(O)cc(=O)[nH]c23)c(OC)c1	HCV core dimer 48.0
N=c1c2cn[nH]c2nc(SCC(=O)c2ccc(Br)cc2)n1-c1ccc(Br)cc1	UBC9 SUMO inh 54
Cc1coc2c1c(C)cc1oc(=O)c(CC(=O)N[C@@H](CC(C)C)C(=O)O)c(C)c12	none
COCCCNC(=O)c1cc2cc3cc(OC)ccc3nc2o1	none
COc1ccc(S(=O)(=O)N2CCC3(CC2)OCCN3S(=O)(=O)c2ccccc2)cc1OC	none (no result: NS3 helicase inh, UBC9 SUMO inh)
O=c1c2ccccc2nc(SCc2ccc([N+](=O)[O-])cc2)n1-c1ccccc1	none
CS(=O)(=O)c1ccc(Cl)c(NC(=O)Cc2ccccc2F)c1	none
O=C(CN1CCCC1)Nc1cccc(Cl)c1Cl	none
COc1cc(NC(=S)NC(=O)c2ccc(C(C)(C)C)cc2)ccc1NC(=O)c1cccs1	none
O=C(CNC(=O)c1ccc(Cl)cc1Cl)OCCCn1c(=O)[nH]c2ccccc21	none (no result: NS3 helicase inh, UBC9 SUMO inh)
CCCCC(C(=O)NC1CCCC1)N(C(=O)c1snc(C(N)=O)c1N)c1ccc(F)cc1 (stereo not drawn)	none
O=C1NC(=S)S/C1=C\c1coc2ccc(O)cc2c1=O	ZTA DNA inh 45.4
CCOC(=O)N1CCN(C(=O)c2cccn3c(=O)c4cc(Cl)ccc4nc23)CC1	UBC9 SUMO inh 58
CC(=O)N(C)c1ccc(NC(=S)Nc2ccccc2)cc1	none
O=C(NCc1cc(F)ccc1F)C1CCC(=O)N(C2CCCCCC2)C1 (stereo not drawn)	none
Cc1cc(C)n2c(=O)c3ccc(Cl)cc3nc2c1C#N	HCV core dimer 52
COc1ccccc1C(=O)Nc1sc2c(c1C(=O)NCc1ccco1)CCCC2	HCV core dimer 53.1, UBC9 SUMO inh 60.9
COc1ccc2c(c1)OC[C@H]1[C@H]2N2C(=O)c3cc(Br)ccc3NC(=O)[C@@]2(C)[C@H]1c1ccccc1	none (no result: NS3 helicase inh, UBC9 SUMO inh)
CC(=O)Nc1ccc(C(=O)OCC(=O)N2CCC(Cc3ccccc3)CC2)cc1	none (no result: EBNA-1 inh, NS3 helicase inh, HCV core dimer, UBC9 SUMO inh)
N#C[C@H]1C2OC2c2ccccc2N1C(=O)c1ccccc1 (stereo partly drawn)	none (no result: NS3 helicase inh, UBC9 SUMO inh)
Cc1cccc(N(C)c2ncnc3onc(-c4ccc(F)cc4)c23)c1C	none
C/C(CC(=O)N1CCN(C=O)CC1)=N\NC(=O)c1cc2ccccc2cc1O	UBC9 SUMO inh 65
Cn1c(C(=O)N2CCN(C(=O)c3ccco3)CC2)cc2c(=O)n3ccccc3nc21	UBC9 SUMO inh 58
COc1ccccc1NC(=O)c1c(NC(=O)c2ccco2)sc2c1CCC2	none
Cc1ccc(NC(=O)c2c3c(nc4ccccc24)CCC3)cc1S(=O)(=O)N(C)C	HCV core dimer 65.5
CCc1cc(=O)n2[nH]c(-c3ccccc3)c(-c3ccccc3)c2n1	none
COc1ccc(C2NC(=S)NC3=C2CCCC3=C2SCCS2)cc1 (stereo not drawn)	HCV core dimer 48
Cc1ccc2nc(-c3ccc(NC(=O)COC(=O)c4ccco4)cc3)sc2c1	none
COC(=O)c1cn(NC(=O)c2ccc(OC)c(OC)c2)c(=O)c2ccccc12	none
Cc1ccc(C(=O)OC(C)C(=O)NC2CCCCC2C)cc1S(=O)(=O)N1CCCCC1 (stereo not drawn)	none
NC(=O)c1cc([N+](=O)[O-])ccc1NCC1CCCCC1	none (no result: NS3 helicase inh, UBC9 SUMO inh)
O=C(NNc1ccc([N+](=O)[O-])cc1)c1ccccc1Cl	none
O=C(NCc1ccco1)C(c1ccco1)N(C(=O)Cn1nnc2ccccc21)c1ccc2c(c1)CCC2 (stereo not drawn)	HCV core dimer 49.9 (no result: UBC9 SUMO inh)
Cc1cc(C)cc(NC(=O)c2ccc(NC3=NC4CS(=O)(=O)CC4S3)cc2)c1 (stereo not drawn)	none
COc1ccc(S(=O)(=O)N2CCOCC2)cc1NC(=O)c1ccccc1C	none
CCN1C(=O)C2(C(C(=O)c3cc4ccccc4o3)=C(O)C(=O)N2CCCN2CCOCC2)c2ccccc21 (stereo not drawn)	none
Cc1cc(C)n(CCc2nc(-c3ccco3)cs2)n1	none
O=C(NCc1cccc(CNC(=O)C(=O)NCc2ccco2)c1)C(=O)NCc1ccco1	HCV core dimer 47.0
Cc1cc(C)c2c(n1)sc1c(O)cc(=O)[nH]c12	none
O=C(Nc1ccc(Cl)cc1)Nc1ccc(Cl)c(Cl)c1	none (no result: EBNA-1 inh, NS3 helicase inh, HCV core dimer, UBC9 SUMO inh)
COc1ccc(C(=O)Nc2nnc(Cc3ccccc3)s2)c(OC)c1	HCV core dimer 68
O=C(N/N=C/c1cccc([N+](=O)[O-])c1)c1cc(-c2ccc3c4c(cccc24)CC3)n[nH]1	none
CCN(CC)C(=O)CSc1nc2ccccc2c(=O)n1-c1cccc(OC)c1	none
CCC(CNc1cc(OC)cc2cccnc12)NC1CCCCC1 (stereo not drawn)	UBC9 SUMO inh 101.5
O=C(N/N=C/c1ccc(Cl)c([N+](=O)[O-])c1)c1cc(-c2ccc3c4c(cccc24)CC3)n[nH]1	UBC9 SUMO inh 51
COc1ccc(-c2csc3nc(C(C)(C)C)oc(=O)c23)cc1OC	none
O=C(CNC(=O)c1ccco1)NCC(c1ccco1)N1CCCCC1 (stereo not drawn)	none (no result: EBNA-1 inh, NS3 helicase inh, HCV core dimer, UBC9 SUMO inh)
